Screens (PubChem BioAssay)
Shown are actives, neighbours in structure and some others; about 6.5% of the full set was active somewhere.
PostGolgi ctrl: growth inhibition of yeast control strain, primary screen, counter-screen for post-Golgi transport modulator project. efflux-deficient yeast background strain, growth absorbance A615, 16 h. 98,000 compounds, 5% hits. inhibition, % at 10 µM
Calb biofilm kill: clotrimazole potentiators killing Candida biofilms, primary screen, with clotrimazole, Alamar Blue; C. albicans biofilm + clotrimazole; inhibition, % at 6 µM; 85,000 compounds, 0.14% hits; AID 834, 2007;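 active means inhibition above 20%; inactive means inhibition below 20%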;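 further: preformed 24 hr biofilms exposed to compound for 48 hr; 0% = biofilm without compound and 100% = blank killed by clotrimazole plus chlorhexidine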
tolC growth inh: growth inhibitors of E. coli tolC mutant, primary screen, strain BW25113 ΔtolC::kan, 384-well. OD615. growth inhibition, % at 10 µM (by protocol). 65,000 compounds, 2.2% hits. AID 573, 2007;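 active means growth inhibition at or above a cutoff equal to the mean over every tested compound plus 3 SD, cut at about 60% in these data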;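 further: growth measured after 20 h incubation at 37 °C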
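Test system: E. coli BW25113 ΔtolC::kan bacteria | Medium: Kanamycin-containing LB broth (50 µg/mL) | Dosing: One dose of 10 µM final | Times: 20 h incubation with compound, 37 °C | Detection: Optical density read at 615 nm | Read-out basis: Percent growth inhibition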
Pyk2 oligo antag: antagonists of Pyk2 self-association, primary screen, Q293 cells, FERM NanoBiT luminescence, HTS; 99,000 compounds, 0.83% hits; z-score (the deposit names both 25 µM and 10 µM); AID 1347419, 2020; active compounds read low;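 active means Z-score of -3 or lower, scaled per plate to the spread of control and sample wells; inactive means z-score above -3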;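 further: negative z-score means lost luminescence so less FERM oligomerization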
Ecoli WT expand: growth inhibitors of wild-type E. coli, primary screen, strain BW25113, expanded library, OD600; OD600 absorbance; AID 710, 2007; growth inhibition, % at 100 µM; 98,000 compounds, 0.15% hits;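 active means growth inhibition above about 50% at one test dose, limit read from the data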;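 further: growth measured after 20 h incubation at 37 °C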
PostGolgi yeast: phenotypic screen on post-Golgi transport, primary screen; inhibition, % at 10 µM; 98,000 compounds, 0.9% hits; post-Golgi transport phenotypic cell assay; AID 739, 2007;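 further: yeast cells grown in 1536-well plates; yeast grown about 18 h at 30C before absorbance read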
* hit, by the source's call; nt = no result shown; ! = not confirmed by another sample. Unless noted, no stated cut-off is given here; in the data, active means inhibition above about 30%; inactive means the rest.

SMILES | PostGolgi ctrl | Calb biofilm kill | tolC growth inh | Pyk2 oligo antag | Ecoli WT expand | PostGolgi yeast
CC1(C)CC(NC(=O)CC2CCCCC2)CC(C)(C)N1 | -9 | 6 | -15 | 1.4 | -8 | 2
CCOC(=O)c1cc(C)n(S(=O)(=O)c2ccc(C)cc2)c1C | 1 | nt | 66* | 0.16 | 13 | -7
CC1C(=O)C(C)C(c2ccc3c(c2)OCO3)NC1c1ccc2c(c1)OCO2 (stereo not drawn) | 35* | -3 | -6 | -1.7 | -8 | 4
CCOC(=O)c1cc(C(O)(C(F)(F)F)C(F)(F)F)c(/N=C/N(C)C)o1 | 0 | 4 | 15 | -1.6 | -2 | 0
COc1ccc(-c2c3c(nc4sc(C(=O)Nc5ccccc5)c(N)c24)CCC3)cc1 | nt | 4 | nt | -0.38 | nt | nt
COC(=O)c1nn(-c2ccccc2)c(Sc2ccc(C)cc2)c1/C=N/O | 4 | nt | nt | -2.4 | -6 | 1
O=[N+]([O-])c1ccc(O)c(-c2nc(-c3ccccc3)c(-c3cccs3)[nH]2)c1 | 45* | nt | nt | -2.6 | -1 | 14
COc1ccc(S(=O)(=O)NCC(=O)N(CC(=O)NCC2CCCO2)c2cc(C)ccc2C)cc1 (stereo not drawn) | -1 | -5 | -17 | -0.1 | -1 | 11
Cc1c(C(=O)N2CCCCC2)oc2ccc(S(=O)(=O)N3CC(C)CC(C)C3)cc12 (stereo not drawn) | 15 | nt | 91* | -0.34 | 2 | -4
CN(C)CC(C(=O)c1ccccc1)c1ccccc1 (stereo not drawn) | 31* | -2 | 19 | -0.22 | 22 | 2
Cc1sc(N/N=C/C=C/c2ccccc2)nc1-c1ccccc1 | 11 | nt | nt | -0.02 | -19 | 2
CCSc1oc(-c2ccco2)nc1S(=O)(=O)c1ccccc1 | 12 | 10 | 39 | -0.86 | -8 | -14
COc1ccccc1N1CCN(CC(O)c2ccc3cc[nH]c3c2)CC1 (stereo not drawn) | 7 | 9 | 8 | nt | 6 | 39*
O=C(CCNS(=O)(=O)c1cccs1)NCc1ccco1 | 2 | nt | -4 | 1.4 | 4 | 2
Cc1ccc2oc(C(=O)NCc3ccc4c(c3)OCO4)c(C)c2c1 | 28 | 10 | 86* | -0.79 | -9 | -1
Cc1ccc(NC2=CC(=O)C(=O)c3ccccc32)cc1 | nt | 7 | nt | -1.9 | nt | nt
CCOC(=O)c1nnc(-c2ccccc2)nc1NC | 0 | nt | nt | -0.07 | 2 | 19
N/C(Cc1ccc([N+](=O)[O-])cc1)=N\OC(=O)C(c1ccccc1)c1ccccc1 | 33* | nt | nt | 0.28 | -3 | -10
N#CCSc1nnc(COc2cccc3ccccc23)n1-c1cccc(Cl)c1 | 54* | nt | 8 | -0.86 | -10 | -10
Cc1ccc(OCc2nnc(SCC(=O)c3cccs3)n2-c2ccccc2)cc1C | 19 | 3 | nt | -1.2 | -5 | 1
COc1ccc(/C(O)=C2/C(=O)C(=O)N(CC3CCCO3)C2c2cccc(O)c2)cc1 (stereo not drawn) | 5 | 4 | nt | 0.38 | 1 | -5
O=C(Nc1ccc2c(c1)OCCO2)C1CCN(C(=O)c2ccccc2)CC1 | 31* | 9 | nt | -0.89 | -1 | -5
O=C(NCC(c1cccnc1)N1CCN(c2ccccc2)CC1)c1ccc2c(c1)OCO2 (stereo not drawn) | 8 | 3 | -5 | -0.47 | 1 | 74*
O=C(CNC1CCCCCC1)Nc1ccccc1N1CCCCC1 | 11 | -2 | nt | 0.53 | 15 | 2
CC1CCCN(Cc2nc3c(c(=O)n(C)c(=O)n3C)n2CCCc2ccccc2)C1 (stereo not drawn) | 14 | 6 | 50 | 1.1 | -3 | 5
SMILES | PostGolgi ctrl | Calb biofilm kill | tolC growth inh | Pyk2 oligo antag | Ecoli WT expand | PostGolgi yeast
CCCCSCCCNC(=O)Nc1cccc(OC)c1 | 5 | 8 | 11 | 0.26 | 12 | 36*
Cc1ccc(N(CC(=O)Nc2ccccc2-c2ccccc2)S(=O)(=O)c2ccccc2)cc1 | 10 | nt | nt | -3.9* | -20 | -14
CCC(=O)n1nc(NCc2ccccc2OC)nc1NCc1ccccc1OC | 22 | -2 | 53 | -0.92 | -25 | -4
Cc1ccccc1NC(=O)c1nc[nH]c1C(=O)NCc1ccccc1 | 53* | 8 | 41 | -0.78 | -10 | 6
Cc1ccccc1NC(=O)c1csc2c1CCCC2 | 2 | nt | nt | -0.55 | 1 | -8
O=C(CC(=O)c1ccccc1O)c1ccc(F)cc1 | 58* | nt | nt | -0.95 | 8 | 8
CC(C)c1nnc(SCC(=O)NCc2ccco2)n1C | 17 | 7 | -14 | 0.67 | 9 | -8
Cc1ccc2nc(CSc3nnc(Cc4cccs4)n3C3CCCCC3)cc(=O)n2c1 | 39* | 6 | 9 | 0.87 | 5 | -2
CCc1nc(NCc2ccc3c(c2)OCO3)c2oc3ccccc3c2n1 | 55* | 9 | nt | -0.34 | -14 | 0
O=S(=O)(c1ccc(Cl)cc1)N1CCN(C2CCN(Cc3ccccc3)CC2)CC1 | 27 | -1 | nt | 0.16 | 9 | 90*
COC(=O)c1ccc(C2C(Oc3ccccc3)C(=O)N2CCc2ccc(F)cc2)cc1 (stereo not drawn) | 8 | nt | nt | -0.24 | -2 | -3
O=C(c1ccccc1OCc1ccccc1Br)N1CCN(c2ncccn2)CC1 | 19 | 9 | 11 | -0.85 | -9 | 17
Cc1ccc2c(CSc3nc4ccccc4c(=O)n3CCCO)cc(=O)oc2c1 | nt | 3 | 25 | nt | nt | nt
O=C(CCC(=O)OCc1ccc(C(=O)Oc2ccccc2)cc1)Nc1cccc2ccccc12 | 2 | nt | nt | 0.67 | -16 | 10
O=c1c2c3c(sc2nc2n1CCCCC2)CCCC3 | 31* | 9 | 23 | -0.69 | -9 | -14
Cc1cc(NC(=O)NC(=O)c2cccc(OC(F)(F)C(F)F)c2)n[nH]1 | 33* | 5 | -10 | -1.8 | -2 | -11
O=C(Nc1nnc(Cc2ccccc2)s1)c1ccco1 | 19 | 3 | nt | 0.42 | -11 | -2
CCCc1cn(S(=O)(=O)c2ccc(OC)cc2OC)nc1N | -7 | 0 | 3 | -1.5 | -8 | -4
COc1cccc(-c2cc(C(=O)Nc3c(C)nn(Cc4ccccc4)c3C)no2)c1 | 15 | 1 | 31 | 0.55 | 2 | -3
CN(C)c1ccc(NC(=O)CSc2nc3ccccc3c(=O)n2C2CCCCC2)cc1 | -8 | 8 | 16 | -1.3 | -9 | 0
O=C(NCc1cccs1)c1cnc2sccn2c1=O | 7 | 8 | -8 | nt | 8 | -4
CN(c1ccc(O)cc1)c1nc(-c2ccccc2)cs1 | nt | 10 | 98* | nt | nt | nt
COc1ccc(-n2c(=O)[nH]cc(C(=O)Nc3ccc4c(c3)OCCO4)c2=O)cc1 | -4 | 4 | 32 | -2.1 | -2 | 1
COC(=O)C1(Cc2ccccc2)NC(c2ccccc2C)C2C(=O)N(c3ccc4c(c3)OCO4)C(=O)C21 (stereo not drawn) | nt | 4 | nt | -1.9 | nt | nt
O=C1C2Sc3[nH]c(=O)sc3C(c3ccccc3)C2C(=O)N1c1ccc(Cl)cc1 (stereo not drawn) | 6 | 6 | nt | -0.89 | 1 | -19
Cc1ccc(CSc2ncccc2C(=O)O)cc1 | 0 | -5 | nt | 1.2 | -4 | 2
O=C(N1CCOCC1)C1(c2ccccc2)CCCCC1 | 42* | nt | 0 | 0.13 | 5 | -10
